Assay results from ChEMBL document CHEMBL3596157, “Heteroaromatic analogs of the resveratrol analog DMU-212 as potent anti-cancer agents” (2015).

Legend:
Format in all cases: functional
[1] = system: CCRF-CEM; experiment: Growth inhibition of human CCRF-CEM cells after 48 hrs by SRB assay
Summary of the method: (§1)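 NCI-60 panel screen. Cells exposed for 48 h to five concentrations (10−4, 10−5, 10−6, 10−7 and 10−8 M). Sulforhodamine B optical density is read just before compound addition (time zero) and after 48 h, for both treated and vehicle-control wells. Percent growth is calculated against control. GI50 is the concentration giving a 50% reduction in net cell growth relative to cell numbers on day 0.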

[2] = system: HL-60(TB); experiment: Growth inhibition of human HL-60(TB) cells after 48 hrs by SRB assay; settings: HL-60, 48 h
Summary of the method: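 NCI-60 panel screen: cells were exposed to test agent at five concentrations (10−4, 10−5, 10−6, 10−7 and 10−8 M) for 48 h. Sulforhodamine B optical density was read at time zero and after exposure to compound or vehicle control, and growth percentage versus control was calculated. GI50 was taken as the concentration giving a 50% reduction in net cell growth relative to day 0 cell numbers.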

[3] = system: K562; experiment: Growth inhibition of human K562 cells after 48 hrs by SRB assay; settings: K562, 48 h; summary of the method: as §1
[4] = Growth inhibition of human MOLT4 cells after 48 hrs by SRB assay; settings: MOLT-4, 48 h; summary of the method: as §1
[5] = Growth inhibition of human RPMI8226 cells after 48 hrs by SRB assay; settings: RPMI-8226, 48 h; summary of the method: as §1
[6] = system: SR; experiment: Growth inhibition of human SR cells after 48 hrs by SRB assay
Summary of the method: (§2)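 NCI-60 panel cells; preliminary single-dose screen at 10−5 M, then five-dose testing at 10−4 to 10−8 M (tenfold steps) with 48 h exposure. SRB-stained optical density read before compound addition (time zero), after 48 h with compound, and with vehicle control. Percent growth is calculated against control. GI50 is the concentration giving 50% reduction in net growth relative to day-0 cell number.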

[7] = system: A549; experiment: Growth inhibition of human A549/ATCC cells after 48 hrs by SRB assay; settings: A549, 48 h; summary of the method: as §1
[8] = system: HOP-62; experiment: Growth inhibition of human HOP62 cells after 48 hrs by SRB assay; settings: HOP-62, 48 h; summary of the method: as §1
[9] = Growth inhibition of human HOP92 cells after 48 hrs by SRB assay; settings: HOP-92, 48 h; summary of the method: as §1
[10] = system: NCI-H226; experiment: Growth inhibition of human NCI-H226 cells after 48 hrs by SRB assay; settings: NCI-H226, 48 h; summary of the method: as §1
[11] = system: NCI-H23; experiment: Growth inhibition of human NCI-H23 cells after 48 hrs by SRB assay; settings: NCI-H23, 48 h; summary of the method: as §1
[12] = system: NCI-H322M; experiment: Growth inhibition of human NCI-H322M cells after 48 hrs by SRB assay; summary of the method: as §1
[13] = system: NCI-H460; experiment: Growth inhibition of human NCI-H460 cells after 48 hrs by SRB assay; settings: NCI-H460, 48 h; summary of the method: as §1
[14] = system: NCI-H522; experiment: Growth inhibition of human NCI-H522 cells after 48 hrs by SRB assay; settings: NCI-H522, 48 h; summary of the method: as §1
[15] = Growth inhibition of human COLO205 cells after 48 hrs by SRB assay; settings: COLO 205, 48 h; summary of the method: as §1
[16] = Growth inhibition of human HCC2998 cells after 48 hrs by SRB assay; settings: HCC 2998, 48 h; summary of the method: as §1
[17] = system: HCT-116; experiment: Growth inhibition of human HCT116 cells after 48 hrs by SRB assay; settings: HCT-116, 48 h; summary of the method: as §1
[18] = system: HCT-15; experiment: Growth inhibition of human HCT15 cells after 48 hrs by SRB assay; settings: HCT-15, 48 h; summary of the method: as §1
[19] = system: HT-29; experiment: Growth inhibition of human HT-29 cells after 48 hrs by SRB assay; settings: HT-29, 48 h; summary of the method: as §1
[20] = system: KM12; experiment: Growth inhibition of human KM12 cells after 48 hrs by SRB assay; settings: KM12, 48 h; summary of the method: as §1
[21] = system: SW-620; experiment: Growth inhibition of human SW620 cells after 48 hrs by SRB assay; settings: SW-620, 48 h; summary of the method: as §2
[22] = system: SF-268; experiment: Growth inhibition of human SF268 cells after 48 hrs by SRB assay; settings: SF-268, 48 h; summary of the method: as §1
[23] = Growth inhibition of human SF295 cells after 48 hrs by SRB assay; settings: SF-295, 48 h; summary of the method: as §1
[24] = Growth inhibition of human SF539 cells after 48 hrs by SRB assay; settings: SF-539, 48 h; summary of the method: as §1
[25] = system: SNB-19; experiment: Growth inhibition of human SNB19 cells after 48 hrs by SRB assay; settings: SNB-19, 48 h; summary of the method: as §1
[26] = system: SNB-75; experiment: Growth inhibition of human SNB75 cells after 48 hrs by SRB assay; settings: SNB-75, 48 h; summary of the method: as §2
[27] = system: U-251; experiment: Growth inhibition of human U251 cells after 48 hrs by SRB assay; settings: U-251, 48 h; summary of the method: as §2
[28] = Growth inhibition of human LOXIMVI cells after 48 hrs by SRB assay; settings: LOX IMVI; summary of the method: as §1
[29] = system: Malme-3M; experiment: Growth inhibition of human MALME-3M cells after 48 hrs by SRB assay; summary of the method: as §1
[30] = system: M14; experiment: Growth inhibition of human M14 cells after 48 hrs by SRB assay; settings: M14, 48 h; summary of the method: as §1
[31] = system: MDA-MB-435; experiment: Growth inhibition of human MDA-MB-435 cells after 48 hrs by SRB assay; settings: MDA-MB-435, 48 h; summary of the method: as §1
[32] = system: SK-MEL-2; experiment: Growth inhibition of human SK-MEL-2 cells after 48 hrs by SRB assay; settings: SK-MEL-2, 48 h; summary of the method: as §1
[33] = system: SK-MEL-28; experiment: Growth inhibition of human SK-MEL-28 cells after 48 hrs by SRB assay; settings: SK-MEL-28, 48 h; summary of the method: as §1
[34] = system: SK-MEL-5; experiment: Growth inhibition of human SK-MEL-5 cells after 48 hrs by SRB assay; settings: SK-MEL-5, 48 h; summary of the method: as §1
[35] = system: UACC-257; experiment: Growth inhibition of human UACC257 cells after 48 hrs by SRB assay; settings: UACC-257, 48 h; summary of the method: as §2
[36] = system: UACC-62; experiment: Growth inhibition of human UACC62 cells after 48 hrs by SRB assay; settings: UACC-62, 48 h; summary of the method: as §2
[37] = system: IGROV-1; experiment: Growth inhibition of human IGROV1 cells after 48 hrs by SRB assay; settings: IGROV-1, 48 h; summary of the method: as §1
[38] = system: OVCAR-3; experiment: Growth inhibition of human OVCAR3 cells after 48 hrs by SRB assay; settings: OVCAR-3, 48 h; summary of the method: as §1
[39] = system: OVCAR-4; experiment: Growth inhibition of human OVCAR4 cells after 48 hrs by SRB assay; settings: OVCAR-4, 48 h; summary of the method: as §1
[40] = system: OVCAR-5; experiment: Growth inhibition of human OVCAR5 cells after 48 hrs by SRB assay; settings: OVCAR-5, 48 h; summary of the method: as §1
[41] = system: OVCAR-8; experiment: Growth inhibition of human OVCAR8 cells after 48 hrs by SRB assay; settings: OVCAR-8, 48 h; summary of the method: as §1
[42] = Growth inhibition of human NCI-ADR-RES cells after 48 hrs by SRB assay; summary of the method: as §1
[43] = system: SK-OV-3; experiment: Growth inhibition of human SKOV3 cells after 48 hrs by SRB assay; settings: SK-OV-3, 48 h; summary of the method: as §1
[44] = system: 786-0; experiment: Growth inhibition of human 786-0 cells after 48 hrs by SRB assay; settings: 786-0, 48 h; summary of the method: as §1
[45] = system: A498; experiment: Growth inhibition of human A498 cells after 48 hrs by SRB assay; settings: A498, 48 h; summary of the method: as §1
[46] = system: ACHN; experiment: Growth inhibition of human ACHN cells after 48 hrs by SRB assay; summary of the method: as §1
[47] = system: CAKI-1; experiment: Growth inhibition of human Caki1 cells after 48 hrs by SRB assay; settings: CAKI-1, 48 h; summary of the method: as §1
[48] = Growth inhibition of human RXF393 cells after 48 hrs by SRB assay; settings: RXF 393, 48 h; summary of the method: as §1
[49] = system: SN12C; experiment: Growth inhibition of human SN12C cells after 48 hrs by SRB assay; summary of the method: as §1
[50] = system: TK-10; experiment: Growth inhibition of human TK10 cells after 48 hrs by SRB assay; settings: TK-10, 48 h; summary of the method: as §2
[51] = system: UO-31; experiment: Growth inhibition of human UO31 cells after 48 hrs by SRB assay; settings: UO-31, 48 h; summary of the method: as §2
[52] = system: PC-3; experiment: Growth inhibition of human PC3 cells after 48 hrs by SRB assay; settings: PC-3, 48 h; summary of the method: as §1
[53] = system: DU-145; experiment: Growth inhibition of human DU145 cells after 48 hrs by SRB assay; settings: DU-145, 48 h; summary of the method: as §1
[54] = system: MCF7; experiment: Growth inhibition of human MCF7 cells after 48 hrs by SRB assay; settings: MCF7, 48 h; summary of the method: as §1
[55] = system: MDA-MB-231; experiment: Growth inhibition of human MDA-MB-231/ATCC cells after 48 hrs by SRB assay; settings: MDA-MB-231, 48 h; summary of the method: as §1
[56] = Growth inhibition of human Hs578T cells after 48 hrs by SRB assay; settings: Hs-578T; summary of the method: as §1
[57] = Growth inhibition of human BT549 cells after 48 hrs by SRB assay; settings: BT-549, 48 h; summary of the method: as §1
[58] = system: T47D; experiment: Growth inhibition of human T47D cells after 48 hrs by SRB assay; summary of the method: as §2
[59] = system: MDA-MB-468; experiment: Growth inhibition of human MDA-MB-468 cells after 48 hrs by SRB assay; settings: MDA-MB-468, 48 h; summary of the method: as §1

`COc1cc(/C=C/c2cc3ccccc3o2)cc(OC)c1OC` gave a GI50 [1] of 425 nM, a GI50 [2] of 356 nM and a GI50 [3] of 267 nM. It also gave a GI50 [4] of 852 nM, a GI50 [5] of 700 nM and a GI50 [6] of 94 nM. The GI50 [7] was 615 nM, the GI50 [8] was 775 nM and the GI50 [9] was 170 nM. The GI50 [10] was 1100 nM, the GI50 [11] was 3090 nM and the GI50 [12] was 15900 nM. For the same compound, the GI50 [13] was 416 nM, the GI50 [14] was 436 nM and the GI50 [15] was 406 nM. For the same compound, the GI50 [16] was 334 nM, the GI50 [17] was 522 nM and the GI50 [18] was 402 nM. For the same compound, the GI50 [19] was 375 nM, the GI50 [20] was 508 nM and the GI50 [21] was 444 nM. It also gave a GI50 [22] of 861 nM, a GI50 [23] of 356 nM and a GI50 [24] of 273 nM. The GI50 [25] was 584 nM, the GI50 [26] was 475 nM and the GI50 [27] was 668 nM. For the same compound, the GI50 [28] was 895 nM, the GI50 [29] was 413 nM and the GI50 [30] was 479 nM. It also gave a GI50 [31] of 78 nM, a GI50 [32] of 767 nM and a GI50 [33] of 837 nM. The GI50 [34] was 345 nM, the GI50 [35] was 16400 nM and the GI50 [36] was 507 nM. For the same compound, the GI50 [37] was 807 nM, the GI50 [38] was 429 nM and the GI50 [39] was 1150 nM. It also gave a GI50 [40] of 2940 nM, a GI50 [41] of 2050 nM and a GI50 [42] of 511 nM. For the same compound, the GI50 [43] was 656 nM, the GI50 [44] was 850 nM and the GI50 [45] was 408 nM. It also gave a GI50 [46] of 863 nM, a GI50 [47] of 580 nM and a GI50 [48] of 329 nM. The GI50 [49] was 4090 nM, the GI50 [50] was 8460 nM and the GI50 [51] was 1150 nM. It also gave a GI50 [52] of 524 nM, a GI50 [53] of 1860 nM and a GI50 [54] of 373 nM. For the same compound, the GI50 [55] was 1170 nM, the GI50 [56] was 499 nM and the GI50 [57] was 1090 nM. For the same compound, the GI50 [58] was 693 nM and the GI50 [59] was 662 nM.
